Test results reported in ChEMBL document CHEMBL4261486, “2-Arylaminobenzothiazole-arylpropenone conjugates as tubulin polymerization inhibitors” (Medchemcomm, 2017).
Active and inactive are the calls of the source. The rule behind the calls is not given here.

Legend:
[1] = test system: MDA-MB-231; experiment: Antiproliferative activity against human MDA-MB-231 cells after 48 hrs by sulforhodamine B assay; type: functional, cell-based; settings: MDA-MB-231, 48 h
In short: (§1)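 Cells grown in DMEM with 10% FBS at 37 °C under 5% CO2. Plated cells were allowed 24 h before drug, then exposed continuously for 48 h at 0.01, 0.1, 1, 10 and 100 μM. Monolayers were fixed with cold 10% TCA for 1 h at 4 °C and stained with 0.057% SRB in 1% acetic acid for 30 min. Bound dye was read at 510 nm. IC50 is the 50% growth-inhibitory concentration, using time-zero and control readings.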

[2] = test system: MIA PaCa-2; experiment: Antiproliferative activity against human MIAPaCa2 cells after 48 hrs by sulforhodamine B assay; type: functional, cell-based; settings: MIA PaCa-2, 48 h; in short: as §1
[3] = test system: A549; experiment: Antiproliferative activity against human A549 cells after 48 hrs by sulforhodamine B assay; type: functional, cell-based; settings: A549, 48 h; in short: as §1
[4] = test system: HeLa; experiment: Antiproliferative activity against human HeLa cells after 48 hrs by sulforhodamine B assay; type: functional, cell-based; in short: as §1
[5] = test system: HeLa; experiment: Cell cycle arrest in human HeLa cells assessed as accumulation at G2/M phase at 3 uM after 24 hrs by propidium iodide staining based flow cytometry (reference value: 33.4%); type: functional
[6] = test system: HeLa; experiment: Induction of apoptosis in human HeLa cells assessed as appearance of condensed nuclei after 24 hrs by Hoechst […] staining based fluorescence microscopic analysis; type: functional, cell-based
In short: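 HeLa cells, 5 × 10^4 per well, were allowed 24 h to adhere. They were then exposed to 1 μM for 24 h at 37 °C and fixed in 4% paraformaldehyde for 10 min at 4 °C. Staining was with Hoechst […] at 5 μg/mL for 30 min at room temperature. Nuclear morphology was scored by fluorescence microscopy (ex 350, em 460 nm).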

[7] = Inhibition of bovine brain tubulin polymerization pretreated followed by GTP addition measured at 1 min interval for 1 hr by fluorescence reporter based assay; set-up: species or system Bos taurus
In short: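 Bovine brain tubulin (2 mg/mL) was pre-incubated with compound at 1, 2, 3, 4 and 5 μM. The buffer was PEM (80 mM PIPES, 0.5 mM EGTA, 2 mM MgCl2, pH 6.9) with 10 μM fluorescent reporter and 1 mM GTP at 37 °C. Fluorescence (ex 360 / em 420 nm) was read every min for 1 h. IC50 was derived from these concentrations.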

[8] = test system: HeLa; experiment: Induction of reactive oxygen species generation in human HeLa cells at 1 uM after 24 hrs by carboxy-DCFH-DA staining based fluorescence microscopic analysis; type: functional, cell-based
In short: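 Cells were treated with 1 μM for 24 h, then loaded with carboxy-DCFH-DA (10 μM) for 30 min at room temperature in the dark. They were resuspended in PBS at 5 × 10^4 cells per mL. DCF fluorescence was read by spectrofluorometer (ex 488 / em 525 nm per methods; 485/535 nm per legend), and images were taken by fluorescence microscopy.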

Row | Structure (SMILES) | IC50 [1] | IC50 [2] | IC50 [3] | IC50 [4] | Activity [5] | Activity [6] | IC50 [7] | Activity [8]
1 | COc1ccc2nc(-c3ccc(N/C=C\C(=O)c4ccc(OC)c(O)c4)cc3)sc2c1 | 18.9 µM | 21.9 µM | 12.8 µM | 6.9 µM | – | – | – | –
2 | COC(=O)Nc1nc2cc(C(=O)c3cccs3)ccc2[nH]1 [NOCODAZOLE] | 0.71 µM | 0.91 µM | 0.82 µM | 0.84 µM | 87.5% | Active | 1.8 µM | Active
3 | COc1ccc(C(=O)/C=C\Nc2ccc(-c3nc4cc(OC)c(OC)c(OC)c4s3)cc2)cc1F | 16.5 µM | 19.4 µM | 15.5 µM | 7.3 µM | – | – | – | –
4 | COc1ccc(C(=O)/C=C\Nc2ccc(-c3nc4cc(OC)c(OC)c(OC)c4s3)cc2C)cc1O | 12.4 µM | 15.4 µM | 15.4 µM | 11.4 µM | – | – | – | –
5 | COc1cc(OC)c2sc(-c3ccc(N/C=C\C(=O)c4ccc(OC)c(F)c4)cc3)nc2c1 | 6.7 µM | 4.3 µM | 5.3 µM | 7.3 µM | – | – | – | –
6 | COc1cc(C(=O)/C=C\Nc2ccc(-c3nc4cc(OC)c(OC)c(OC)c4s3)cc2C)cc(OC)c1OC | 12.9 µM | 22.8 µM | 23.3 µM | 11.1 µM | – | – | – | –
7 | COc1ccc2nc(-c3ccc(N/C=C\C(=O)c4cc(OC)c(OC)c([N+](=O)[O-])c4)c(C)c3)sc2c1 | 5.05 µM | 12 µM | 22.1 µM | 12.1 µM | – | – | – | –
8 | COc1ccc2nc(-c3ccc(N/C=C\C(=O)c4ccc(OC)c(O)c4)c(C)c3)sc2c1 | 14 µM | 17 µM | 18 µM | 12 µM | – | – | – | –
9 | COc1cc(C(=O)/C=C\Nc2ccc(-c3nc4cc(OC)c(OC)c(OC)c4s3)cc2C)c(Br)c(OC)c1OC | 7.3 µM | 24.3 µM | 10.3 µM | 14.3 µM | – | – | – | –
10 | COc1ccc(C(=O)/C=C\Nc2ccc(-c3nc4cc(OC)c(OC)c(OC)c4s3)cc2C)cc1[N+](=O)[O-] | 12.4 µM | 23.4 µM | 9.1 µM | 13.4 µM | – | – | – | –
11 | COc1cc(C(=O)/C=C\Nc2ccc(-c3nc4cc(OC)c(OC)c(OC)c4s3)cc2)cc(OC)c1OC | 16.5 µM | 29.1 µM | 15.5 µM | 5.3 µM | – | – | – | –
12 | COc1ccc(C(=O)/C=C\Nc2ccc(-c3nc4cc(OC)c(OC)c(OC)c4s3)cc2)cc1O | 18.1 µM | 32.8 µM | 23 µM | 14.1 µM | – | – | – | –
13 | COc1ccc2nc(-c3ccc(N/C=C\C(=O)c4cc(OC)c(OC)c(OC)c4Br)c(C)c3)sc2c1 | 9.4 µM | 23.4 µM | 6.4 µM | 13.4 µM | – | – | – | –
14 | COc1cc(OC)c2sc(-c3ccc(N/C=C\C(=O)c4cc(OC)c(OC)c([N+](=O)[O-])c4)cc3)nc2c1 | 3.06 µM | 12.7 µM | 13 µM | 19 µM | – | – | – | –
15 | COc1cc(OC)c2sc(-c3ccc(N/C=C\C(=O)c4ccc(OC)c(O)c4)c(C)c3)nc2c1 | 3.1 µM | 22.1 µM | 14.3 µM | 16.1 µM | – | – | – | –

The remaining molecules from weak to strong by IC50 [1], led by results:

Row | IC50 [1] | IC50 [2] | IC50 [3] | IC50 [4] | Structure (SMILES) | Activity [5] | Activity [6] | IC50 [7] | Activity [8]
16 | 19.6 µM | 31.1 µM | 12.1 µM | 14.1 µM | COc1ccc2nc(-c3ccc(N/C=C\C(=O)c4cc(OC)c(OC)c(OC)c4)cc3)sc2c1 | – | – | – | –
17 | 17.6 µM | 23.6 µM | 13.6 µM | 17.6 µM | COc1ccc2nc(-c3ccc(N/C=C\C(=O)c4ccc(OC)c([N+](=O)[O-])c4)cc3)sc2c1 | – | – | – | –
18 | 17.6 µM | 23.6 µM | 13.6 µM | 17.6 µM | COc1ccc2nc(-c3ccc(N/C=C\C(=O)c4ccc(OC)c([N+](=O)[O-])c4)c(C)c3)sc2c1 | – | – | – | –
19 | 17.3 µM | 16 µM | 14 µM | 14.7 µM | COc1cc(OC)c2sc(-c3ccc(N/C=C\C(=O)c4cc(OC)c(OC)c(OC)c4Br)c(C)c3)nc2c1 | – | – | – | –
20 | 17.1 µM | 15.9 µM | 21.2 µM | 11.4 µM | COc1ccc(C(=O)/C=C\Nc2ccc(-c3nc4cc(OC)c(OC)c(OC)c4s3)cc2)cc1[N+](=O)[O-] | – | – | – | –
21 | 17 µM | 10 µM | 11.1 µM | 16.1 µM | COc1ccc2nc(-c3ccc(N/C=C\C(=O)c4cc(OC)c(OC)c(OC)c4)c(C)c3)sc2c1 | – | – | – | –
22 | 16.1 µM | 19 µM | 12 µM | 10.3 µM | COc1cc(OC)c2sc(-c3ccc(N/C=C\C(=O)c4cc(OC)c(OC)c(OC)c4Br)cc3)nc2c1 | – | – | – | –
23 | 15.8 µM | 26.8 µM | 21.8 µM | 17.8 µM | COc1cc(OC)c2sc(-c3ccc(N/C=C\C(=O)c4cc(OC)c(OC)c(OC)c4)cc3)nc2c1 | – | – | – | –
24 | 15.6 µM | 23.2 µM | 13.6 µM | 6.6 µM | COc1cc(C(=O)/C=C\Nc2ccc(-c3nc4cc(OC)c(OC)c(OC)c4s3)cc2)c(Br)c(OC)c1OC | – | – | – | –
25 | 13.8 µM | 17 µM | 14.4 µM | 16.4 µM | COc1cc(OC)c2sc(-c3ccc(N/C=C\C(=O)c4cc(OC)c(OC)c(OC)c4)c(C)c3)nc2c1 | – | – | – | –
26 | 13.3 µM | 16.3 µM | 15.3 µM | 14.7 µM | COc1cc(OC)c2sc(-c3ccc(N/C=C\C(=O)c4ccc(OC)c(F)c4)c(C)c3)nc2c1 | – | – | – | –
27 | 12.9 µM | 2.9 µM | 5.8 µM | 12.9 µM | COc1cc(OC)c2sc(-c3ccc(N/C=C\C(=O)c4ccc(OC)c([N+](=O)[O-])c4)cc3)nc2c1 | – | – | – | –
28 | 12.8 µM | 22 µM | 17.4 µM | 13.1 µM | COc1cc(C(=O)/C=C\Nc2ccc(-c3nc4cc(OC)c(OC)c(OC)c4s3)cc2C)cc([N+](=O)[O-])c1OC | – | – | – | –
29 | 11.1 µM | 14.7 µM | 6 µM | 8.02 µM | COc1ccc2nc(-c3ccc(N/C=C\C(=O)c4cc(OC)c(OC)c(OC)c4Br)cc3)sc2c1 | – | – | – | –
30 | 10.8 µM | 13.9 µM | 12.1 µM | 9.39 µM | COc1cc(OC)c2sc(-c3ccc(N/C=C\C(=O)c4ccc(OC)c([N+](=O)[O-])c4)c(C)c3)nc2c1 | – | – | – | –
31 | 9.8 µM | 15.8 µM | 11.8 µM | 7.8 µM | COc1cc(C(=O)/C=C\Nc2ccc(-c3nc4cc(OC)c(OC)c(OC)c4s3)cc2)cc([N+](=O)[O-])c1OC | – | – | – | –
32 | 7.61 µM | 11.6 µM | 10.6 µM | 12.1 µM | COc1cc(OC)c2sc(-c3ccc(N/C=C\C(=O)c4ccc(OC)c(O)c4)cc3)nc2c1 | – | – | – | –
33 | 7.61 µM | 25.6 µM | 21.6 µM | 16.1 µM | COc1ccc2nc(-c3ccc(N/C=C\C(=O)c4cc(OC)c(OC)c([N+](=O)[O-])c4)cc3)sc2c1 | – | – | – | –
34 | 7.4 µM | 10.4 µM | 15.4 µM | 11.4 µM | COc1cc(OC)c2sc(-c3ccc(N/C=C\C(=O)c4cc(OC)c(OC)c([N+](=O)[O-])c4)c(C)c3)nc2c1 | – | – | – | –
35 | 2.9 µM | 1.8 µM | 1.69 µM | 1.2 µM | COc1ccc(C(=O)/C=C\Nc2ccc(-c3nc4cc(OC)c(OC)c(OC)c4s3)cc2C)cc1F | – | – | – | –
